Screening results (PubChem)
Sampled rows, rich in hits. Any-hit rate of the full collection: about 1.8%.
FXIa inh 1536 – human FXIa protease inhibitors, primary screen, biochemical, 1536-well; purified FXIa, Boc-Glu-Ala-Arg-AMC fluorogenic substrate; inhibition, % at 5 µM; 220,000 compounds, 0.14% hits;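 active = inhibition of at least 40%; inactive = inhibition below 40%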;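 also: fluorescence of freed AMC excited at 355 nm; 0% = enzyme without compound and 100% = no enzyme blank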
Platelet DG rel – inhibitors of platelet dense granule secretion, primary screen, cell-based, MLPCN, human platelets. human platelet-rich plasma, SFLLRN dense granule ATP release, luminescence. inhibition, %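 (compounds screened at 7.5 µM in platelet-rich plasma)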. 300,000 compounds, 0.22% hits. AID 1663, 2009;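 active = mean replicate score, as percent of positive control, at or above 50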
Wee1 stabilizer – Wee1 degradation inhibitors, primary screen, cell-based, HeLa, Wee1K328M-luciferase, luminescence. HeLa Luc-Wee1K328M stability; 100% = proteasome inhibitor MG132 effect. 220,000 compounds, 1.2% hits. Wee1-like protein kinase (Homo sapiens), P30291. reporter increase, % at 5 µM. AID 1321, 2008;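 active = activation above the mean of all tested compounds plus 3 SD, set per screening run, cut at about 8.8% in these data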;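 also: cells exposed to compound for 20 h before luminescence read; 0% = DMSO alone and 100% = MG132 at 30 µM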
FXIIa inh 1536 – human FXIIa protease inhibitors, primary screen, biochemical, 1536-well; Coagulation factor XII (Homo sapiens), P00748; purified FXIIa, Boc-QGR-AMC fluorogenic substrate, 2 h; inhibition, % at 5 µM; 220,000 compounds, 0.3% hits; AID 800, 2007; in the data active = inhibition above about 40%;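 also: 0% = enzyme with no compound and 100% = blank without enzyme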
Target sequence (P00748 20-372 limits assumed): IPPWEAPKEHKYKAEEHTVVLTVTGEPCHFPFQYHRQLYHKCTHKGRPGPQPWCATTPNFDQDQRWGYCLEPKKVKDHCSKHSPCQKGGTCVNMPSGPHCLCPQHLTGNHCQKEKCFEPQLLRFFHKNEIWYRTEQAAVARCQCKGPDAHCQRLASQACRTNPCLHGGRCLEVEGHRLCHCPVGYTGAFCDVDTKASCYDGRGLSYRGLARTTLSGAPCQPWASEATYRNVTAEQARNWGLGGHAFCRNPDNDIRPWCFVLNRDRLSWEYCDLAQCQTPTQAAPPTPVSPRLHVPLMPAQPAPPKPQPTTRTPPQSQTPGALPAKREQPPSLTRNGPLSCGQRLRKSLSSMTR
Target sequence (P00748 373-615 limits assumed): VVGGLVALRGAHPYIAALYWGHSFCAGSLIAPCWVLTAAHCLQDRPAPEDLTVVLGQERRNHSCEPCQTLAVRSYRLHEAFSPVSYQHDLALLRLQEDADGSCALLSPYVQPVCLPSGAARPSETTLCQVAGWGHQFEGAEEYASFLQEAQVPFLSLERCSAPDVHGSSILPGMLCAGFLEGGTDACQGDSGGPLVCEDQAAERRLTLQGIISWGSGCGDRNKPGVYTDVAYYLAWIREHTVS
Thrombin inh – human alpha-thrombin inhibitors, primary screen, counter-screen for coagulation protease inhibitor project, biochemical, 1536-well, fluorogenic AMC substrate | inhibition, % at 5 µM | 220,000 compounds, 0.26% hits | Boc-VPR-AMC fluorogenic substrate cleavage;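 active = inhibition at or above 40%; inactive = inhibition below 40%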;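 also: 0% = enzyme with no compound and 100% = wells without enzyme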
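Assay system: human alpha-thrombin enzyme. Reagent: Boc-VPR-AMC substrate, 15 µM final. Compound dosing: one concentration per compound, 5 µM, with 0.2% DMSO. Incubation: room-temperature reaction. Technique: AMC fluorescence, 355/460 nm. Measure: % inhibition relative to enzyme controls and enzyme-free blanks.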
KLK5 inh – human KLK5 protease inhibitors, primary screen, biochemical, 1536-well; 210,000 compounds, 0.59% hits; inhibition, % at 5 µM; Kallikrein-5 (Homo sapiens), Q9Y337; recombinant hK5, fluorogenic AMC substrate cleavage;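 active = inhibition of 40% or more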;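 also: 0% = enzyme controls without compound and 100% = no-enzyme blanks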
Starred values were filed as active, the others as inactive; · = not tested or not shown.

SMILES	FXIa inh 1536	Platelet DG rel	Wee1 stabilizer	FXIIa inh 1536	Thrombin inh	KLK5 inh
C=C(C)C(=O)Nc1cccc(C2=NOC3(C2)C[C@H](C(N)=O)N(C(=O)CC#N)C3)c1 (stereo partly drawn)	-3	-2	·	0	-8	-2
COc1ccc(NC(=O)c2cccc([N+](=O)[O-])c2)cc1	9	16	0	10	-6	3
O=C(CN1C(=O)NC2(CCCCCC2)C1=O)c1ccc(Cl)s1	·	1	·	·	·	·
CCOC(=O)C1CCN(c2ncnc3c2cnn3-c2ccc(OC)cc2)CC1	10	·	9.1*	2	13	18
NC(=O)c1ccc(NC(=O)COC(=O)/C=C/c2ccc3c(c2)OCO3)cc1	34	-9	0	16	22	57*
OC1CN=C2C=CC=CN2C1 (stereo not drawn)	2	54*	-1	14	-1	-17
NC(=O)C1(N2CCCCC2)CCN(C(=O)CSc2nc3ccccc3s2)CC1	9	-34	-2	11	26	59*
Nc1[nH]c(N=NC(=O)c2ccccc2)c2ccccc12	11	9	10*	14	-3	-13
Cc1cc(C)cc(N2CCCn3c2nc2c3c(=O)n(CC(=O)OCc3ccccc3)c(=O)n2C)c1	1	6	-1	16	8	5
COC(=O)c1c(NC(=O)C(=O)NCC2CCCO2)sc2c1CC(C)(C)OC2 (stereo not drawn)	·	-13	·	·	·	·
CCOC(=O)C1CCCN(C(=O)Cn2ncc3c([nH]c4ccccc43)c2=O)C1 (stereo not drawn)	·	2	·	·	·	·
O=C(O)CC1c2ccccc2C=Cc2ccccc21	·	5	·	·	·	·
C/C=C\C=C/C(=O)Nc1cccc(C2=NOC3(C2)C[C@H](C(N)=O)N(C(=O)Cc2ccc([N+](=O)[O-])cc2)C3)c1 (stereo partly drawn)	3	-12	·	7	1	3
Cc1ccc(NC(=O)c2ccccc2)s1	-9	5	9.7*	-6	-1	-19
Cc1cc(C)n(CC2CC(=O)N(c3ccc(Cl)c(Cl)c3)C2=O)n1 (stereo not drawn)	18	8	-2	16	21	54*
CCN(CC)c1ccc(/C=C(\C#N)C(=O)NCc2ccco2)cc1	5	·	-4	18	13	64*
CCO[C@@H]1OC(C(=O)Nc2ccccc2)=C[C@H](c2coc3ccccc3c2=O)[C@H]1CCCO	5	-4	0	11	1	6
CC(=O)N1CCC(N(CCN2CCOCC2)C(=S)Nc2cccc(C)c2)CC1	4	3	-3	6	1	-4
Cc1cc2cc(CN(Cc3ccc4c(c3)OCO4)C(=O)c3ccco3)c(=O)[nH]c2cc1C	2	-1	-2	9	15	54*
NS(=O)(=O)c1ccc(CCNC(=O)Cc2ccccc2[N+](=O)[O-])cc1	59*	-1	1	59*	52*	21
COc1ccc(CSc2nc(O)cc(=O)n2CC(C)C)cc1F	·	3	·	·	·	·
Cc1cc(NC(=O)c2ccccc2)sc1C	30	30	6	21	7	39
Cc1ccc([N+](=O)[O-])cc1S(=O)(=O)Nc1ccc(OCC(=O)N2CCOCC2)cc1	·	-18	·	·	·	·
Cc1cnc(C)c(N2CCN(Cc3nc(-c4ccccc4)no3)CC2)n1	-3	50*	0	4	-6	1
O=C(O)c1ccccc1C(=O)Nc1cccc([N+](=O)[O-])c1	1	-6	5	6	-5	-2
SMILES	FXIa inh 1536	Platelet DG rel	Wee1 stabilizer	FXIIa inh 1536	Thrombin inh	KLK5 inh
Cc1ccc(NC(=O)N2C(=O)C3(OCCO3)c3ccccc32)cc1	-1	9	21*	13	-2	-18
CCOn1c(SCC)nc2ccccc2c1=O	7	11	2	12	1	-18
CCCCCOC(=O)CSc1nnc(-c2cc(OC)c(OC)c(OC)c2)o1	-3	-5	9.0*	5	-8	-1
CCOc1cc(S(=O)(=O)NCc2ccc(OC)cc2)c(OCC)cc1-n1cnnn1	18	6	5	20	69*	46*
Cc1cc(OCC(=O)N2CCN(c3ccccn3)CC2)c(C)cc1Br	·	-7	·	·	·	·
O=C1Nc2ccccc2Nc2ncccc21	2	61*	1	17	-1	-13
CCc1noc(C)c1C(=O)Nc1ccc(Cl)c(S(=O)(=O)N2CCCCC2)c1	·	4	·	·	·	·
CSCCC(=O)N1CCC(CCC(=O)NC2CC2)CC1	·	9	·	·	·	·
O=C(CN(c1cccc([N+](=O)[O-])c1)S(=O)(=O)c1ccccc1)NCc1ccccc1	5	57*	1	16	3	-19
CN(C)CCNc1ncnc2c1sc1nc(-c3ccccc3)c3c(c12)CCCC3	25	-2	-1	42*	17	18
CCCC(=O)n1nc(-c2cccnc2)nc1NCc1cccs1	7	4	5	13	100*	·
O=C(NCc1ccc2c(c1)OCO2)C1CCC(CNS(=O)(=O)c2ccccc2)CC1 (stereo not drawn)	-3	61*	-1	0	-6	-27
O=C1CC(Nc2ccc(N3CCOCC3)cc2)C(=O)N1c1ccccc1F (stereo not drawn)	-4	-6	-1	3	-9	-4
O=C1NN(c2ccccc2)C(=O)/C1=C\c1cccc(OC(=O)c2cccs2)c1	49*	17	1	-1	0	5
O=C(Oc1nsnc1N1CCCCC1)N1CCOCC1	9	·	8.9*	15	7	3
COc1ccc(C2c3c(-c4ccccc4O)n[nH]c3C(=O)N2Cc2ccco2)cc1OC (stereo not drawn)	0	0	2	11	-1	0
Oc1c(N=Nc2ccccc2)sc2ccccc12	3	56*	9.8*	8	-3	3
COc1ccc(C2(NC(C)=O)CCN(Cc3cccnc3)CC2)cc1	·	2	·	·	·	·
CC(C)NC(=O)c1ccccc1NC(=O)C(C)Oc1ccccc1 (stereo not drawn)	-1	-3	-1	3	-8	3
COc1ccc(C2c3ccc(O)cc3Oc3ncn(CCN4CCOCC4)c(=N)c32)cc1OC (stereo not drawn)	-8	0	0	-1	-2	25
O=C(O)CC(C(=O)O)c1ccc(OCCCCOc2ccc(C(CC(=O)O)C(=O)O)cc2)cc1 (stereo not drawn)	·	5	·	·	·	·
